≈ marks a conversion by molar mass, not a printed value.
Assays:
[1] = system: K562; assay: Cytotoxicity against human K562 cells after 72 hrs by SRB assay; format: functional, cell-based; conditions: K562, 72 h
In short: (§1)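 Human tumor cells seeded in 96-well plates 24 h before treatment, then exposed continuously to a range of compound concentrations for 72 h. Inhibition of cell proliferation read by SRB or MTT staining as named in each line. IC50 derived. Adriamycin (ADR) included as positive control.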

[2] = system: K562; assay: Cytotoxicity against human K562 cells after 72 hrs by MTT assay; format: functional, cell-based; conditions: K562, 72 h; in short: as §1
[3] = system: Bel-7402; assay: Cytotoxicity against human Bel7402 cells after 72 hrs by SRB assay; format: functional, cell-based; conditions: Bel-7402, 72 h; in short: as §1
[4] = system: Bel-7402; assay: Cytotoxicity against human Bel7402 cells after 72 hrs by MTT assay; format: functional, cell-based; conditions: Bel-7402, 72 h; in short: as §1
[5] = system: A549; assay: Cytotoxicity against human A549 cells after 72 hrs by SRB assay; format: functional; in short: as §1
[6] = system: A549; assay: Cytotoxicity against human A549 cells after 72 hrs by MTT assay; format: functional, cell-based; conditions: A549, 72 h; in short: as §1

| Structure (SMILES) | IC50 [1] [µg/mL] | IC50 [2] [µg/mL] | IC50 [3] [µg/mL] | IC50 [4] [µg/mL] | IC [5] [µg/mL] | IC50 [6] [µg/mL] |
| --- | --- | --- | --- | --- | --- | --- |
| COc1cccc2c1C(=O)c1c(O)c3c(c(O)c1C2=O)C[C@@](O)(C(=O)CO)C[C@@H]3O[C@H]1C[C@H](N)[C@H](O)[C@H](C)O1 [DOXORUBICIN] | 0.011 (≈ 0.0202 µM) | 0.011 (≈ 0.0202 µM) | 0.01 (≈ 0.0184 µM) | 0.01 (≈ 0.0184 µM) | 0.025 | 0.025 (≈ 0.046 µM) |
| CC1=CC[C@@H]([C@@H](C)[C@]2(O)CC[C@@]3(C)[C@@H]4CC[C@H]5C(C)(C)O[C@@H]6CC(=O)O[C@@]65C[C@@]4(O)CC[C@@]32C)OC1=O [KADCOCCILACTONE A] | > 100 | > 100 | 36.4 (≈ 70.5 µM) | 36.4 (≈ 70.5 µM) | >100 | > 100 |
| CC1=CC[C@@H]([C@@H](C)[C@@H]2CC[C@]3(O)[C@@H]4CC[C@H]5C(C)(C)O[C@@H]6CC(=O)O[C@@]65C[C@@]4(O)CC[C@]23C)OC1=O [KADCOCCILACTONE B] | > 100 | > 100 | > 100 | > 100 | >100 | > 100 |
| CC1=CC[C@@H]([C@@H](C)[C@@H]2CC[C@@]3(CO)[C@@H]4CC[C@H]5C(C)(C)O[C@@H]6CC(=O)O[C@@]65C[C@@]4(O)CC[C@]23C)OC1=O [KADCOCCILACTONE C] | 53.3 (≈ 103 µM) | 53.3 (≈ 103 µM) | > 100 | > 100 | >100 | > 100 |
| CC1=CC[C@@H]([C@@H](C)[C@@H]2CC=C3[C@@H]4CC[C@H]5C(C)(C)O[C@@H]6CC(=O)O[C@@]65C[C@@]4(OC=O)CC[C@@]32C)OC1=O [KADCOCCILACTONE D] | > 100 | > 100 | > 100 | > 100 | >100 | > 100 |
| CC1=C[C@@H]([C@@H](O)[C@@H](C)[C@H]2CC=C3[C@@H]4CC[C@H]5C(C)(C)O[C@@H]6CC(=O)O[C@@]65C[C@@]4(O)CC[C@@]32C)OC1=O [KADCOCCILACTONE E] | > 100 | > 100 | > 100 | > 100 | >100 | > 100 |
| CC(=O)O[C@H]1CC([C@H](C)[C@H](O)[C@@H]2C[C@H](C)C(=O)O2)=C2CC[C@]3(O)C[C@]45OC(=O)C[C@@]4(O)OC(C)(C)[C@@H]5CC[C@H]3[C@]21C [KADCOCCILACTONE F] | > 100 | > 100 | > 100 | > 100 | >100 | > 100 |
| CC1=C[C@@H]([C@@H](O)[C@@H](C)[C@]23CC[C@@]4(CO2)[C@@H]2CC[C@H]5C(C)(C)O[C@@H]6CC(=O)O[C@@]65C[C@@]2(O)CC[C@@]43C)OC1=O [KADCOCCILACTONE G] | > 100 | > 100 | > 100 | > 100 | >100 | > 100 |
| CC(=O)O[C@@H]1C[C@H]2C(C)(C)O[C@@H]3CC(=O)O[C@@]32C[C@@]2(O)CC[C@]34O[C@H](C5CC(C)C(=O)O5)[C@@H](C)[C@H]3C[C@H](O)[C@]4(C)[C@H]12 (stereo partly drawn) [KADCOCCILACTONE H] | > 100 | > 100 | > 100 | > 100 | >100 | > 100 |
| CC(=O)O[C@H]1C[C@@H]2[C@H](C)[C@@H](C3CC(C)C(=O)O3)O[C@@]23CC[C@]2(O)C[C@]45OC(=O)C[C@H]4OC(C)(C)[C@@H]5C[C@@H](O)[C@H]2[C@@]13C (stereo partly drawn) [KADCOCCILACTONE I] | > 100 | > 100 | > 100 | > 100 | >100 | > 100 |
| CC1=CC([C@H]2O[C@@]34[C@H](C[C@@H]5O[C@@]53[C@@H]3[C@H](O)C[C@H]5C(C)(C)O[C@@H]6CC(=O)O[C@@]65C[C@@]3(O)C[C@@H]4O)[C@@H]2C)OC1=O (stereo partly drawn) [KADCOCCILACTONE J] | > 100 | > 100 | > 100 | > 100 | >100 | > 100 |
| CC(=O)O[C@@H]1C[C@]2(C)[C@@H]([C@H](C)[C@H]3CC=C(C)C(=O)O3)CC[C@@]2(C)CCC[C@H]2C(C)(C)O[C@@H]3CC(=O)O[C@@]32CC1=O [KADSUPHILACTONE A] | 50.3 (≈ 90 µM) | 50.3 (≈ 90 µM) | > 100 | > 100 | 96.6 | 96.6 (≈ 173 µM) |
| CC1=C[C@H]([C@H](O)[C@H](C)[C@@H]2C[C@H]3O[C@]34[C@@H]3CC[C@@H]5C(C)(C)O[C@H]6CC(=O)O[C@]65C[C@]3(O)CC[C@@]24C)OC1=O [MICRANDILACTONE B] | > 100 | > 100 | > 100 | > 100 | >100 | > 100 |

— ChEMBL document CHEMBL1155114, “Kadcoccilactones A-J, triterpenoids from Kadsura coccinea” (J Nat Prod, 2008)
